Compound activity as filed in PubChem.
Beta apoptosis: blocks beta cell apoptosis. INS-1E cytokine-induced death, ATP luminescence, 48 h; percent of positive-control rescue, neutral wells zero. protection from apoptosis, % (concentration not given with the values). 300,000 compounds, 0.8% hits. AID 435005;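 active = Every replicate reaches about 75%, or at least half do and their mean reaches it too, limit read from the data; inconclusive = At least half of replicates reach the limit but their mean does not; inactive = Under half of replicates reach the limit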;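 also: 0% = cytokine-treated negative control wells and 100% = positive control rescue; higher means more ATP so stronger rescue from cytokine killing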
SKKanGAS inh: inhibitors of SKKanGAS S. pyogenes growth in kanamycin (SK-promoter or general growth effect); BacTiter-Glo, 6 h; inhibition, % at 7.5 µM; 300,000 compounds, 1.3% hits; AID 1662;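 active = mean replicate score, as percent of positive control median, at least 50; inconclusive = mean below 50 but one replicate at or above 50; inactive = mean and every replicate below 50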;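 also: strain carries kanamycin resistance gene driven by streptokinase promoter and grows in 40 µg/ml kanamycin; loss of luminescence reflects streptokinase promoter inhibition or plain growth inhibition; 0% = median of DMSO wells and 100% = positive control at its reference dose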
Mdm2 MdmX PPI: human Mdm2/MdmX binding inhibition | O15151+Q00987 | SaOS-2 split-luciferase Mdm2/MdmX complementation, luminescence | inhibition, % at 8 µM | 330,000 compounds, 3% hits;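 active = inhibition of at least 50% at 8 µM in the primary screen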
Target sequence (O15151 whole entry, looked up): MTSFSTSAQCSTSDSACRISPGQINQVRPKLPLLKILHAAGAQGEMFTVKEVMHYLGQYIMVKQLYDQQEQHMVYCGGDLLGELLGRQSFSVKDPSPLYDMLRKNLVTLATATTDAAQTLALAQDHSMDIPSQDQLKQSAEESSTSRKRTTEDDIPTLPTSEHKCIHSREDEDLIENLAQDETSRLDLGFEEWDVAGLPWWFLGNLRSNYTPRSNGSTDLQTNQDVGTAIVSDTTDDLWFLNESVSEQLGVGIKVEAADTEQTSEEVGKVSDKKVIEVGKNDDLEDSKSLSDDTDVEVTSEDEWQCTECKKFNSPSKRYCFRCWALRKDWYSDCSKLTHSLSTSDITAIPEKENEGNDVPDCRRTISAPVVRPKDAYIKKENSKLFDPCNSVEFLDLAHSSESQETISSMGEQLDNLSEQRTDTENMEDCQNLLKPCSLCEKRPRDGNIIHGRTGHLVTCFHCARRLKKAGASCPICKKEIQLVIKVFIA
Target sequence (Q00987 whole entry, looked up): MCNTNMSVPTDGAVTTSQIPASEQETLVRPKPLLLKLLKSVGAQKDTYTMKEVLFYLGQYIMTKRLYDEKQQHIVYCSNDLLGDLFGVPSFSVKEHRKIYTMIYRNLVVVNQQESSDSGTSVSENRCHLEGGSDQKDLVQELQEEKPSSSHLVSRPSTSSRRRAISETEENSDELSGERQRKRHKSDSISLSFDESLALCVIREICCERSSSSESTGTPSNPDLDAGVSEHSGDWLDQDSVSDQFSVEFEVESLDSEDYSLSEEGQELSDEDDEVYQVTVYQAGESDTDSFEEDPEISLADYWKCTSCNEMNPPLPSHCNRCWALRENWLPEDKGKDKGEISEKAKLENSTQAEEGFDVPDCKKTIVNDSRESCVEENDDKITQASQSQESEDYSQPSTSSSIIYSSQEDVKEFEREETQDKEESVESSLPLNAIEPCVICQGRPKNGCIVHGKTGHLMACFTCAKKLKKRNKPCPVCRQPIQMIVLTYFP
T cruzi inh: T. cruzi replication inhibition; T. cruzi beta-gal in NIH3T3, luminescence, 90 h; inhibition, % (test concentration not listed); 300,000 compounds, 1.4% hits; AID 1885;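 active = mean inhibition across valid replicates above about 55%, limit read from the data; inconclusive = mean below that limit but half or more replicates reach it; inactive = mean below it, under half of replicates reach it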;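 also: signal also drops with host cell toxicity which is not excluded here; 0% = plate median of DMSO wells and 100% = zero luminescence signal; higher percent means less beta-gal luminescence so fewer parasites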
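System: NIH/3T3 fibroblasts plus reporter T. cruzi. Medium: DMEM plus 2% FBS. Probe or stimulus: 5000 reporter trypomastigotes per well. Compound: single 50 nL compound addition per well in DMSO. Incubation: co-culture of at least 90 h after 3 h attachment. Detection: GalScreen β-gal luminescence, detergent lysis, 60 min. Evaluation: parasite load inhibition, %.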
L major viab: reduces viability of Leishmania major promastigotes; resazurin fluorescence viability; inhibition, % at 10 µM; 200,000 compounds, 9% hits; AID 1063; in the data active = inhibition above about 50%;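 also: promastigotes grown with compound for 44 hours at 28 °C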
CSC inhib: cancer stem cell inhibition; 300,000 compounds, 1.1% hits; AID 2717; inhibition, % at 7.5 µM; cancer stem cell-like cells viability, luminescence; in the data active = inhibition above about 75%; inconclusive = no clear call, values can overlap the other calls; tested in HMLE shEcad cells
Mdm2-MdmX conf: human Mdm2/MdmX binding inhibition, confirmed; shares compounds with Mdm2 MdmX PPI; luminescent assay; inhibition, % at 8 µM; 10,000 compounds, 55% hits; in the data active = inhibition above about 40%
Full FLuc ctr: counter-screen for Mdm2/MdmX inhibitors: full-length luciferase | shares compounds with Mdm2 MdmX PPI | SaOS-2 full-length luciferase counterscreen, luminescence | inhibition, % at 8 µM | 6,200 compounds, 77% hits;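 active = mean inhibition at 8 µM reaching about 37%, which flags the compound as non-specific, limit read from the data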;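 also: p53-null SaOS-2 cells with luciferase driven by a doxycycline-inducible promoter; compound on cells about two nights before reading with doxycycline added after day one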
* hit, by the source's call; ? = inconclusive; nt = no result given. Sampled rows, rich in hits. Any-hit rate of the full collection: about 9.4%.

SMILES	Beta apoptosis	SKKanGAS inh	Mdm2 MdmX PPI	T cruzi inh	L major viab	CSC inhib	Mdm2-MdmX conf	Full FLuc ctr
Cc1noc(C)c1S(=O)(=O)N(CC(=O)Nc1ccc2c(c1)OCO2)c1ccc(C(C)C)cc1	nt	nt	15.3	nt	10.4	nt	nt	nt
COc1ccc(NC(=O)COC(=O)c2ccc(S(=O)(=O)N(C)c3ccccc3OC)cc2)cc1OC	-1.2	-0.2	-12.8	13.4	26.9	-5.6	nt	nt
CCCCOc1ccc(/C=N/NC(=S)Nc2cccc(C)c2C)cc1	-1.5	7.4	10.9	40.8	7.0	0.1	nt	nt
C/C(=N/Nc1ccc(C(=O)O)cc1)c1ccc(O)c(O)c1O	-0.2	-3.7	17.1	-3.8	-10.2	-8.0	nt	nt
COc1ccc(N2Cc3ccccc3C2=NC(=O)c2cncc(Br)c2)cc1	-1.7	5.9	9.9	nt	2.2	9.3	nt	nt
CC(=O)N1N=C(c2ccncc2)CC1c1ccccc1O (centres undefined)	-3.8	-6.2	3.2	-10.7	-9.9	0.1	nt	nt
CCOc1ccccc1NC(=O)COC(=O)CC(C)(C)CC1=NS(=O)(=O)c2ccccc2N1	-8.0	12.7	41.9	7.3	nt	-1.4	nt	nt
Cc1ccc([N+](=O)[O-])cc1N(CC(=O)Nc1ccc(S(=O)(=O)Nc2cccc(C(F)(F)F)c2)cc1)S(C)(=O)=O	99.4*	?	55.0*	61.2*	-3.7	100.2*	45.1*	39.2*
Cc1cccc(C)c1NC(=S)NC(C)(C)CO	-8.0	-0.4	-6.4	0.2	nt	-10.4	nt	nt
Cc1ccc2nc(N/N=C\c3ccc([N+](=O)[O-])o3)nc(-c3ccccc3)c2c1	nt	99.8*	66.8*	79.9*	97.7*	52.9	30.0	nt
Cc1cccc(NC(=S)N(CCCN2CCCC2)Cc2cccn2Cc2ccc(Cl)cc2)c1	16.7	-1.9	53.9*	37.4	98.2*	60.3	36.8	23.4
O=C(Nc1ccc(NC(=O)c2ccc([N+](=O)[O-])cc2[N+](=O)[O-])cc1)c1ccco1	12.8	-1.1	5.0	35.4	nt	-9.3	nt	nt
COc1ccc(NC(=O)c2cc3ccc4c5ccccc5[nH]c4c3cc2O)cc1	3.0	5.7	20.7	-14.3	nt	1.2	nt	nt
CN(C)CCNC(=O)c1ccc(COc2ccc(Cl)cc2Cl)cc1	2.1	1.2	62.4*	47.6	99.0*	53.8	17.6	nt
COc1ccc(C(CCNCc2ccc(N(C)C)cc2)c2ccccc2OC)cc1 (centres undefined)	29.9	-10.4	54.0*	46.0	nt	1.7	28.7	nt
COc1ccc(N(CC(=O)NCCSCc2ccccc2C)S(=O)(=O)c2ccccc2)cc1	nt	3.6	11.7	21.2	nt	1.4	nt	nt
Cc1c(NC(=O)CSc2nnc3c4ccccc4n(CCc4ccccc4)c3n2)c(=O)n(-c2ccccc2)n1C	3.7	4.3	100.3*	33.5	38.0	38.4	90.5*	52.0*
COc1cccc(CN(C)C(=O)c2cc(-c3ccc(OC)c(OC)c3)nc3ccccc23)c1	5.6	8.6	54.9*	2.6	nt	28.0	31.9	nt
O=C(/C=C/c1ccccc1Cl)N(Cc1ccccc1)C1CCS(=O)(=O)C1 (centres undefined)	5.2	-3.1	20.1	14.6	-0.4	0.9	nt	nt
Nc1c(C(=O)Nc2ccc(S(=O)(=O)N3CCCC3)cc2)sc2nc3ccc(OC(F)(F)F)cc3cc12	98.0*	18.4	89.9*	38.9	49.4	32.2	-11.5	nt
CC(OC(=O)CCc1ccccc1)C(=O)Nc1ccc(Cl)cn1 (centres undefined)	nt	3.1	23.0	-8.9	nt	-10.5	nt	nt
O=C(Cc1cccs1)N/N=C/C=C\c1ccco1	-3.1	7.2	-10.4	-4.3	-6.9	-1.5	nt	nt
O=C(/C=C/c1cccc([N+](=O)[O-])c1)OCC(=O)c1ccccc1	-3.5	-3.5	5.5	-5.8	-3.0	-5.3	nt	nt
Cc1ccc(-n2cc(CNCCN3CCOC3=O)c(-c3ccc(F)cc3)n2)cc1	-6.1	3.4	11.0	9.2	19.0	-4.3	nt	nt
O=C(Nc1nc(-c2ccccn2)cs1)c1cc(Cl)ccc1[N+](=O)[O-]	93.2*	95.0*	83.3*	63.8*	100.0*	94.0*	75.2*	32.3
SMILES	Beta apoptosis	SKKanGAS inh	Mdm2 MdmX PPI	T cruzi inh	L major viab	CSC inhib	Mdm2-MdmX conf	Full FLuc ctr
O=C1Nc2cccnc2N(C(=O)CCl)c2ccccc21	-15.1	2.5	67.9*	1.6	nt	-3.4	50.0*	31.2
CNC(=O)c1ccc(NC(=O)C2CCN(c3ncnc4sc(C)c(C)c34)CC2)cc1	-5.1	1.4	62.1*	-1.4	nt	-17.9	59.8*	58.5*
Cc1csc(NC(=O)CSc2nnc3c4ccccc4nc(C(C)(C)C)n23)n1	nt	10.7	68.9*	10.6	7.8	nt	60.0*	56.5*
COC(=O)c1[nH]c2ccccc2c1NC(=O)c1c(F)cccc1F	1.3	-1.6	19.1	-7.6	nt	6.0	nt	nt
O=C(Nc1cccc(-c2nc3ccccc3o2)c1)c1ccc(N2C(=O)C3C4C=CC(C4)C3C2=O)cc1 (centres undefined)	4.3	13.5	58.8*	20.3	-4.6	-1.7	21.4	nt
N#C/C(=C\c1cc2c(cc1Br)OCO2)C(=O)NCC1CCCO1 (centres undefined)	-10.1	0.3	-6.6	-10.6	nt	-8.5	nt	nt
C=CCc1ccc(OCCOCCOc2cccc3ccc(C)nc23)c(OC)c1	3.8	-5.5	-2.9	11.7	-3.4	7.9	nt	nt
O=C(Cc1csc(Nc2nc(=S)[nH]c3ccccc23)n1)NCCCN1CCN(c2ccccc2F)CC1	19.3	9.2	97.9*	-4.6	22.1	30.9	32.5	nt
c1ccc(N(c2ccccc2)c2nc(-n3ccnc3)nc(-n3ccnc3)n2)cc1	8.4	11.6	27.3	46.7	28.1	19.6	nt	nt
COc1ccc(C(CCNC(C)c2ccccc2)c2ccc(F)cc2)cc1 (centres undefined)	20.8	1.8	72.6*	32.6	100.1*	11.1	31.8	nt
CCOC(=O)c1ccc(NC(=O)c2c(N)n(Cc3ccccc3)c(=O)[nH]c2=O)cc1	52.9	-0.9	96.2*	-11.4	nt	-0.6	31.2	nt
O=C(CSc1nnnn1-c1ccccc1)NCC1(N2CCOCC2)CCCCC1	-5.3	nt	4.0	nt	nt	-7.0	nt	nt
CCc1c(C)nc2cc(-c3ccc(OC)c(OC)c3)nn2c1N1CCCC1	10.1	-6.6	23.1	41.4	49.4	60.8	nt	nt
COc1ccc(Oc2nc3c(c(=O)n(C)c(=O)n3C)n2C)cc1	-1.8	11.8	36.6	15.3	nt	-14.7	nt	nt
C[C@H](NC(=O)c1[nH]cnc1C(=O)Nc1ccc(CNC(=O)OC(C)(C)C)cc1)C(=O)OCc1ccccc1	-4.6	10.8	80.1*	-10.3	nt	-13.4	14.2	nt
COc1ccc(-c2csc(NC(=O)c3ccccc3NS(=O)(=O)c3ccc(C)cc3)n2)cc1	44.3	53.8*	83.5*	3.3	4.5	6.6	64.5*	54.1*
O=[N+]([O-])c1ccc(O)c(Nc2ncnc3ccccc23)c1	-2.9	-0.8	60.2*	4.2	-7.8	13.0	17.3	nt
CCCn1cc(S(=O)(=O)c2ccc(F)cc2)c(=O)c2cc(OCC)ccc21	10.0	-1.9	-5.0	4.8	nt	-13.7	nt	nt
Cc1nc(Sc2nnnn2C)c2c3c(sc2n1)CCC3	60.8	nt	96.7*	nt	25.9	64.5	92.8*	62.6*
CCc1nnc(NC(=O)c2ccc(-c3ccc(Cl)cc3)o2)s1	-7.9	-13.2	65.1*	-10.1	-3.0	-0.7	-12.3	nt
